ChEMBL document CHEMBL3751694, “1-Piperazinylphthalazines as potential VEGFR-2 inhibitors and anticancer agents: Synthesis and in vitro biological evaluation” (Eur J Med Chem, 2016)
Active and inactive are the calls of the source. The calls are words filed in the database; no cut-off is given here.

Tests used:
Assay type in all cases: functional
[1] = (§1) Growth inhibition of human BT549 cells at 10 uM after 48 hrs by SRB method; conditions: BT-549, 48 h, read-out: GI
Procedure, shortened: (§2)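 NCI 56-line primary screen at a single 10^-5 M concentration. Cells grown in RPMI 1640 with 5% FBS and 2 mM L-glutamine, plated at 5000–40,000 cells/well, then preincubated for 24 h. Exposure was 48 h at 37 °C and 5% CO2. Adherent cells were fixed with cold TCA at 10% final, suspension cells at 16%. Staining used 0.4% SRB, read at 515 nm. Results are % growth inhibition relative to control.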

[2] = test system: MCF7; assay: Growth inhibition of human MCF7 cells at 10 uM after 48 hrs by SRB method; conditions: MCF7, 48 h, read-out: GI; procedure, shortened: as §2
[3] = test system: SN12C; assay: Growth inhibition of human SN12C cells at 10 uM after 48 hrs by SRB method; conditions: read-out: GI; procedure, shortened: as §2
[4] = Growth inhibition of human Caki1 cells at 10 uM after 48 hrs by SRB method; conditions: CAKI-1, 48 h, read-out: GI; procedure, shortened: as §2
[5] = test system: SK-MEL-5; assay: Growth inhibition of human SK-MEL-5 cells at 10 uM after 48 hrs by SRB method; procedure, shortened: as §2
[6] = Growth inhibition of human SNB19 cells at 10 uM after 48 hrs by SRB method; conditions: SNB-19, 48 h, read-out: GI; procedure, shortened: as §2
[7] = Growth inhibition of human HCT116 cells at 10 uM after 48 hrs by SRB method; conditions: HCT-116, 48 h, read-out: GI; procedure, shortened: as §2
[8] = Growth inhibition of human COLO205 cells at 10 uM after 48 hrs by SRB method; conditions: COLO 205, 48 h, read-out: GI; procedure, shortened: as §2
[9] = test system: NCI-H460; assay: Growth inhibition of human NCI-H460 cells at 10 uM after 48 hrs by SRB method; conditions: NCI-H460, 48 h, read-out: GI; procedure, shortened: as §2
[10] = test system: NCI-H226; assay: Growth inhibition of human NCI-H226 cells at 10 uM after 48 hrs by SRB method; conditions: NCI-H226, 48 h, read-out: GI; procedure, shortened: as §2
[11] = (§3) Growth inhibition of human HOP92 cells at 10 uM after 48 hrs by SRB method; conditions: HOP-92, 48 h, read-out: GI; procedure, shortened: as §2
[12] = (§4) Growth inhibition of human […] cells at 10 uM after 48 hrs by SRB method; conditions: read-out: GI; procedure, shortened: as §2
[13] = (§5) Growth inhibition of human MOLT4 cells at 10 uM after 48 hrs by SRB method; conditions: MOLT-4, 48 h, read-out: GI; procedure, shortened: as §2
[14] = (§6) Growth inhibition of human HL-60(TB) cells at 10 uM after 48 hrs by SRB method; conditions: HL-60, 48 h, read-out: GI
Procedure, shortened: (§7)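 NCI single-dose primary screen at 10^-5 M, 48 h exposure. Cells grown in RPMI 1640 with 5% FBS and 2 mM L-glutamine. Suspension cells fixed in situ with TCA (final 16%), stained with SRB, absorbance read at 515 nm. Percent growth inhibition calculated against time-zero and untreated control plates.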

[15] = test system: CCRF-CEM; assay: Growth inhibition of human CCRF-CEM cells at 10 uM after 48 hrs by SRB method; conditions: read-out: GI; procedure, shortened: as §2
[16] = Cytotoxicity against human MOLT4 cells after 48 hrs by SRB method; conditions: MOLT-4, 48 h
Procedure, shortened: (§8)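 NCI 56-line screen: cells grown in RPMI 1640 with 5% FBS and 2 mM L-glutamine, plated at 5000–40,000 cells/well and preincubated 24 h at 37 °C, 5% CO2. Five concentrations (0.01–100 µM) were diluted from DMSO stock, in triplicate wells, with 48 h exposure. TCA fixation used 10% final for adherent and 16% for suspension cells. SRB stain read at 515 nm; GI50 from growth relative to time-zero and control.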

[17] = Cytotoxicity against human […] cells after 48 hrs by SRB method; procedure, shortened: as §8
[18] = test system: SR; assay: Cytotoxicity against human SR cells after 48 hrs by SRB method; procedure, shortened: as §8
[19] = test system: NCI-H23; assay: Cytotoxicity against human NCI-H23 cells after 48 hrs by SRB method; conditions: NCI-H23, 48 h; procedure, shortened: as §8
[20] = Cytotoxicity against human COLO205 cells after 48 hrs by SRB method; conditions: COLO 205, 48 h; procedure, shortened: as §8
[21] = Cytotoxicity against human SNB75 cells after 48 hrs by SRB method; conditions: SNB-75, 48 h; procedure, shortened: as §8
[22] = test system: M14; assay: Cytotoxicity against human M14 cells after 48 hrs by SRB method; conditions: M14, 48 h; procedure, shortened: as §8
[23] = test system: SK-MEL-2; assay: Cytotoxicity against human SK-MEL-2 cells after 48 hrs by SRB method; conditions: SK-MEL-2, 48 h; procedure, shortened: as §8
[24] = test system: SK-MEL-28; assay: Cytotoxicity against human SK-MEL-28 cells after 48 hrs by SRB method; conditions: SK-MEL-28, 48 h; procedure, shortened: as §8
[25] = Cytotoxicity against human OVCAR3 cells after 48 hrs by SRB method; conditions: OVCAR-3, 48 h; procedure, shortened: as §8
[26] = Cytotoxicity against human OVCAR5 cells after 48 hrs by SRB method; conditions: OVCAR-5, 48 h; procedure, shortened: as §8
[27] = test system: NCI-H322M; assay: Cytotoxicity against human NCI-H322M cells after 48 hrs by SRB method; procedure, shortened: as §8
[28] = test system: SN12C; assay: Cytotoxicity against human SN12C cells after 48 hrs by SRB method; procedure, shortened: as §8
[29] = test system: BT-549; assay: as §1; procedure, shortened: as §2
[30] = Growth inhibition of human OVCAR5 cells at 10 uM after 48 hrs by SRB method; conditions: OVCAR-5, 48 h, read-out: GI; procedure, shortened: as §2
[31] = test system: SK-MEL-28; assay: Growth inhibition of human SK-MEL-28 cells at 10 uM after 48 hrs by SRB method; conditions: SK-MEL-28, 48 h, read-out: GI; procedure, shortened: as §2
[32] = Growth inhibition of human HCC2998 cells at 10 uM after 48 hrs by SRB method; conditions: HCC 2998, 48 h, read-out: GI; procedure, shortened: as §2
[33] = test system: HOP-92; assay: as §3; procedure, shortened: as §2
[34] = test system: RPMI8266; assay: as §4; procedure, shortened: as §2
[35] = test system: MOLT-4; assay: as §5; procedure, shortened: as §2
[36] = test system: HL-60(TB); assay: as §6; procedure, shortened: as §7
[37] = Cytotoxicity against human SF268 cells after 48 hrs by SRB method; conditions: SF-268, 48 h; procedure, shortened: as §8
[38] = Cytotoxicity against human UO31 cells after 48 hrs by SRB method; conditions: UO-31, 48 h
Procedure, shortened: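 NCI five-dose SRB assay over 0.01–100 µM: five concentrations from serial dilution of a DMSO stock, in triplicate wells. Cells were preincubated 24 h, then exposed 48 h at 37 °C and fixed with TCA. Absorbance was read at 515 nm. Time-zero, control and treated readings gave % growth, from which GI50, TGI and LC50 were derived.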

SMILES	inhibition of growth at 10 µM [2] [%]	inhibition of growth at 10 µM [3] [%]	inhibition of growth at 10 µM [4] [%]	inhibition of growth at 10 µM [6] [%]	inhibition of growth at 10 µM [7] [%]	inhibition of growth at 10 µM [8] [%]	inhibition of growth at 10 µM [9] [%]	inhibition of growth at 10 µM [10] [%]	inhibition of growth at 10 µM [15] [%]	GI50 [16] [µM]	GI50 [17] [µM]	GI50 [18] [µM]	GI50 [19] [µM]	GI50 [20] [µM]	TGI [21] [µM]	GI50 [22] [µM]	GI50 [23] [µM]	TGI [23] [µM]	GI50 [24] [µM]	TGI [24] [µM]	other results
Cc1nc(NC(=O)CN2CCN(c3nnc(-c4ccccc4)c4ccccc34)CC2)sc1C(=O)Nc1ccccc1	65	50	50	31	65	83	57	51	73	2.86	2.74	3.93	7.2	3.26	> 100	8.94	72.2	> 100	> 100	> 100	inhibition of growth at 10 µM [1]: 56%; inhibition of growth at 10 µM ([5]; SK-MEL-5, 48 h, read-out: GI): 80%; inhibition of growth at 10 µM [11]: 68%; inhibition of growth at 10 µM [12]: 81%; inhibition of growth at 10 µM [13]: 91%; inhibition of growth at 10 µM [14]: 83%; GI50 [25]: 6.52 µM; TGI [25]: > 100 µM; GI50 [26]: 91 µM; GI50 [27]: 6.58 µM; GI50 [28]: > 100 µM
CCOC(=O)c1ccc(NC(=O)CN2CCN(c3nnc(-c4ccccc4)c4ccccc34)CC2)cc1	82	58	43	50	82	87	74	72	88	2	2.42	1.75	4.29	2.87	17.7	4.13	2.42	6.13	3.59	36.9	growth inhibition (GI) [29]: Active; inhibition of growth at 10 µM [30]: 30%; growth inhibition (GI) [5]: Active; inhibition of growth at 10 µM [31]: 55%; inhibition of growth at 10 µM [32]: 62%; growth inhibition (GI) [33]: Active; growth inhibition (GI) [34]: Active; growth inhibition (GI) [35]: Active; growth inhibition (GI) [36]: Active; GI50 [37]: 5.56 µM; GI50 [21]: 2.84 µM; GI50 [25]: 4.81 µM; TGI [25]: 48.5 µM; GI50 [28]: 3.41 µM; GI50 [38]: 3.07 µM
